Assay results: ChEMBL document CHEMBL1158993, “Inhibition of tumor-promoter-enhanced 3H-choline incorporation into cellular phospholipids by phloroglucinol derivatives from Mallotus japonicus” (1991)
Values after ≈ are worked out from the molar mass of the structure shown. Active and inactive are the calls of the source. The calls are words filed in the database; no cut-off is given here.

Assays:
[1] = Antitumor promotor activity against mouse C3H10T1/2 cells assessed as inhibition of TPA-enhanced [3H]choline chloride incorporation in to phospholipids at 50 ug/ml after 1 hr; format: functional; conditions: C3H 10T1/2
[2] = Antitumor promotor activity against mouse C3H10T1/2 cells assessed as inhibition of TPA-enhanced [3H]choline chloride incorporation in to phospholipids at 10 ug/ml after 1 hr; format: functional; conditions: C3H 10T1/2
[3] = Antitumor promotor activity against mouse C3H10T1/2 cells assessed as inhibition of TPA-enhanced [3H]choline chloride incorporation in to phospholipids at 2 ug/ml after 1 hr; format: functional; conditions: C3H 10T1/2
KB = assay: Cytotoxicity against human KB cells; format: functional
C3H 10T1/2 = assay: Antitumor promotor activity against mouse C3H10T1/2 cells assessed as inhibition of TPA-enhanced [3H]choline chloride incorporation in to phospholipids at 1.5 ug/ml after 1 hr; format: functional, cell-based
Procedure, shortened: (§1)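 Mouse C3H10T1/2 fibroblasts were exposed to test agent for 1 h. Then [methyl-3H]choline chloride (9.25 kBq/culture) was added together with TPA (50 nM), and incubation continued for 4 h. Radioactivity in the phospholipid fraction was measured, and inhibition of the TPA-enhanced incorporation was expressed as %. Test concentrations were 50, 10, 2 or 1.5 µg/ml. Values are means of duplicate experiments.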

[4] = Antitumor promotor activity against mouse C3H10T1/2 cells assessed as inhibition of TPA-enhanced [3H]choline chloride incorporation in to phospholipids after 1 hr; format: functional; conditions: C3H 10T1/2, read-out: ID50 (the source's name); procedure, shortened: as §1
HEp-2 = assay: Cytotoxicity against human Hep2 cells; format: functional, cell-based
PC-13 = assay: Cytotoxicity against human PC13 cells; format: functional, cell-based
B16 = assay: Cytotoxicity against mouse B16 cells; format: functional, cell-based
L5178Y = assay: Cytotoxicity against mouse L5178Y cells; format: functional, cell-based
P388 = assay: Cytotoxicity against mouse P388 cells; format: functional, cell-based

IC50 [4] [µg/mL]	SMILES	inhibition at 50 µg/mL [1] [%]	inhibition at 10 µg/mL [2] [%]	inhibition at 2 µg/mL [3] [%]	Activity (KB)	Activity (C3H 10T1/2)	EC50 (KB; read-out: ED50 (the source's name)) [µg/mL]	Activity (HEp-2)	Activity (PC-13)	Activity (B16)	Activity (L5178Y)	Activity (P388)
	COc1c(C)c(O)c(C(C)=O)c(O)c1Cc1c(O)c(C(C)=O)c(O)c2c1OC(C)(C)C(O)C2 (stereo unspecified) [ISOMALLOTOCHROMANOL]	100	95.5	0								
	COc1c(C)c(O)c(C(C)=O)c(O)c1Cc1c(O)c(C(C)=O)c(O)c2c1OC(C)(C)C=C2 [ISOMALLOTOCHROMENE]	100	100	97.9	Active							
	C=C(C)C(O)Cc1c(O)c(Cc2c(O)c(C(C)=O)c(O)c(C)c2OC)c(O)c(C(=O)CCC)c1O (stereo unspecified) [MALLOTOLERIN]	100	100	78.8	Active							
	COc1c(C)c(O)c(C(C)=O)c(O)c1Cc1c(O)c2c(c(C(C)=O)c1O)OC(C)(C)CC2 [MALLOTOCHROMAN]	74.3	68.7	9.3								
	COc1c(C)c(O)c(C(C)=O)c(O)c1Cc1c(O)c2c(c(C(C)=O)c1O)OC(C)(C)C=C2 [MALLOTOCHROMENE]	100	66.7		Active							
1	COc1c(C)c(O)c(C(C)=O)c(O)c1Cc1c(O)c(CC=C(C)C)c(O)c(C(C)=O)c1O [MALLOTOJAPONIN]	100	100	85.8		Active	0.58 (≈ 1.3 µM)	Active	Active	Active	Active	Active
	COc1c(C)c(O)c(C(C)=O)c(O)c1Cc1c(O)c2c(c(C(C)=O)c1O)OC(C)(C)C(O)C2 (stereo unspecified) [MALLOTOCHROMANOL]	100	29.2	2.9								
